Assay results from ChEMBL document CHEMBL1148318, “Synthesis and antibacterial activity of a novel class of 4'-substituted 16-membered ring macrolides derived from tylosin” (2004).
In brackets after ≈: the same amount, converted by molar mass.

Tests used:
Assay type in all cases: functional
Haemophilus influenzae = assay: In vitro antibacterial activity against ampicillin resistant Haemophilus influenzae 33929
How it was run: (§1)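 MIC determined by agar dilution per NCCLS recommendations. Strains: S. pneumoniae 49619 (erythromycin-susceptible); S. pneumoniae 700904 and S. pyogenes 2912 (erm-encoded MLSB-resistant); S. pneumoniae 7701 and S. pyogenes 1323 (mef-encoded efflux-resistant); H. influenzae 33929 (ampicillin-resistant).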

Staphylococcus aureus = assay: In vitro antibacterial activity against erythromycin susceptible Staphylococcus aureus 25923
How it was run: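 MIC by agar dilution following NCCLS recommendations; S. aureus 25923 is an erythromycin-susceptible strain.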

Streptococcus pneumoniae [1] = assay: In vitro antibacterial activity against efflex resistant Streptococcus pneumoniae 7701; how it was run: as §1
Streptococcus pneumoniae [2] = assay: In vitro antibacterial activity against erythromycin susceptible Streptococcus pneumoniae 49619; how it was run: as §1
Streptococcus pneumoniae [3] = assay: In vitro antibacterial activity against macrolide-lincosamide-streptogramin resistant Streptococcus pneumoniae 700904; how it was run: as §1
Streptococcus pyogenes [4] = assay: In vitro antibacterial activity against efflex resistant Streptococcus pyogenes 1323; how it was run: as §1
Streptococcus pyogenes [5] = assay: In vitro antibacterial activity against macrolide-lincosamide-streptogramin resistant Streptococcus pyogenes 2912; how it was run: as §1

SMILES: CC[C@H]1OC(=O)C[C@@H](O)[C@H](C)[C@@H](O[C@@H]2O[C@H](C)[C@@H](OC(=O)NCCc3ccccc3)[C@H](N(C)C)[C@H]2O)[C@@H](CC=O)C[C@@H](C)C(=O)/C=C/C(C)=C/[C@@H]1CO[C@@H]1O[C@H](C)[C@@H](O)[C@@H](OC)[C@H]1OC
- MIC (Haemophilus influenzae): 16 µg/mL (≈ 17.4 µM)
- MIC (Staphylococcus aureus): 2 µg/mL (≈ 2.18 µM)
- MIC (Streptococcus pneumoniae [1]): 2 µg/mL (≈ 2.18 µM)
- MIC (Streptococcus pneumoniae [2]): 1 µg/mL (≈ 1.09 µM)
- MIC (Streptococcus pneumoniae [3]): > 64 µg/mL
- MIC (Streptococcus pyogenes [4]): 0.25 µg/mL (≈ 0.272 µM)
- MIC (Streptococcus pyogenes [5]): > 64 µg/mL

SMILES: CC[C@H]1OC(=O)C[C@@H](O)[C@H](C)[C@@H](O[C@@H]2O[C@H](C)[C@@H](OC/C=C/c3cnc4ccccc4c3)[C@H](N(C)C)[C@H]2O)[C@@H](CC=O)C[C@@H](C)C(=O)/C=C/C(C)=C/[C@@H]1CO[C@@H]1O[C@H](C)[C@@H](O)[C@@H](OC)[C@H]1OC
- MIC (Haemophilus influenzae): 4 µg/mL (≈ 4.26 µM)
- MIC (Staphylococcus aureus): 0.5 µg/mL (≈ 0.532 µM)
- MIC (Streptococcus pneumoniae [1]): 0.0625 µg/mL (≈ 0.0665 µM)
- MIC (Streptococcus pneumoniae [2]): 0.0625 µg/mL (≈ 0.0665 µM)
- MIC (Streptococcus pneumoniae [3]): 1 µg/mL (≈ 1.06 µM)
- MIC (Streptococcus pyogenes [4]): 0.0625 µg/mL (≈ 0.0665 µM)
- MIC (Streptococcus pyogenes [5]): 8 µg/mL (≈ 8.52 µM)

SMILES: C=CCO[C@H]1[C@H](N(C)C)[C@@H](O)[C@H](O[C@H]2[C@@H](CC=O)C[C@@H](C)C(=O)/C=C/C(C)=C/[C@H](CO[C@@H]3O[C@H](C)[C@@H](O)[C@@H](OC)[C@H]3OC)[C@@H](CC)OC(=O)C[C@@H](O)[C@@H]2C)O[C@@H]1C
- MIC (Haemophilus influenzae): 8 µg/mL (≈ 9.85 µM)
- MIC (Staphylococcus aureus): 1 µg/mL (≈ 1.23 µM)
- MIC (Streptococcus pneumoniae [1]): 0.5 µg/mL (≈ 0.616 µM)
- MIC (Streptococcus pneumoniae [2]): 0.5 µg/mL (≈ 0.616 µM)
- MIC (Streptococcus pneumoniae [3]): > 64 µg/mL
- MIC (Streptococcus pyogenes [4]): 0.125 µg/mL (≈ 0.154 µM)
- MIC (Streptococcus pyogenes [5]): 32 µg/mL (≈ 39.4 µM)

SMILES: CC[C@H]1OC(=O)C[C@@H](O)[C@H](C)[C@@H](O[C@@H]2O[C@H](C)[C@@H](O/C=C\Cc3cnc4ccccc4c3)[C@H](N(C)C)[C@H]2O)[C@@H](CC=O)C[C@@H](C)C(=O)/C=C/C(C)=C/[C@@H]1CO[C@@H]1O[C@H](C)[C@@H](O)[C@@H](OC)[C@H]1OC
- MIC (Haemophilus influenzae): 4 µg/mL (≈ 4.26 µM)
- MIC (Staphylococcus aureus): 0.5 µg/mL (≈ 0.532 µM)
- MIC (Streptococcus pneumoniae [1]): 0.0625 µg/mL (≈ 0.0665 µM)
- MIC (Streptococcus pneumoniae [2]): 0.0625 µg/mL (≈ 0.0665 µM)
- MIC (Streptococcus pneumoniae [3]): 0.5 µg/mL (≈ 0.532 µM)
- MIC (Streptococcus pyogenes [4]): 0.0625 µg/mL (≈ 0.0665 µM)
- MIC (Streptococcus pyogenes [5]): 16 µg/mL (≈ 17 µM)

SMILES: CC[C@H]1OC(=O)[C@H](C)[C@@H](O[C@H]2C[C@@](C)(OC)[C@@H](O)[C@H](C)O2)[C@H](C)[C@@H](O[C@@H]2O[C@H](C)C[C@H](N(C)C)[C@H]2O)[C@](C)(O)C[C@@H](C)C(=O)[C@H](C)[C@@H](O)[C@]1(C)O [ERYTHROMYCIN]
- MIC (Haemophilus influenzae): 4 µg/mL (≈ 5.45 µM)
- MIC (Staphylococcus aureus): 0.5 µg/mL (≈ 0.681 µM)
- MIC (Streptococcus pneumoniae [1]): 8 µg/mL (≈ 10.9 µM)
- MIC (Streptococcus pneumoniae [2]): 0.06 µg/mL (≈ 0.0818 µM)
- MIC (Streptococcus pneumoniae [3]): > 64 µg/mL
- MIC (Streptococcus pyogenes [4]): 16 µg/mL (≈ 21.8 µM)
- MIC (Streptococcus pyogenes [5]): > 64 µg/mL

SMILES: CC[C@H]1OC(=O)C[C@@H](O)[C@H](C)[C@@H](O[C@@H]2O[C@H](C)[C@@H](O[C@H]3C[C@@](C)(O)[C@@H](O)[C@H](C)O3)[C@H](N(C)C)[C@H]2O)[C@@H](CC=O)C[C@@H](C)C(=O)/C=C/C(C)=C/[C@@H]1CO[C@@H]1O[C@H](C)[C@@H](O)[C@@H](OC)[C@H]1OC [TYLOSIN]
- MIC (Haemophilus influenzae): 8 µg/mL (≈ 8.73 µM)
- MIC (Staphylococcus aureus): 2 µg/mL (≈ 2.18 µM)
- MIC (Streptococcus pneumoniae [1]): 0.25 µg/mL (≈ 0.273 µM)
- MIC (Streptococcus pneumoniae [2]): 0.25 µg/mL (≈ 0.273 µM)
- MIC (Streptococcus pneumoniae [3]): 64 µg/mL (≈ 69.9 µM)
- MIC (Streptococcus pyogenes [4]): 0.25 µg/mL (≈ 0.273 µM)
- MIC (Streptococcus pyogenes [5]): > 64 µg/mL
